According to ChEMBL document CHEMBL1140211, “The role of molecular modeling in the design of analogues of the fungicidal natural products crocacins A and D” (Bioorg Med Chem, 2008):
pIC50: −log10 of the molar value. Calls of active or inactive are those of the source. The rule behind the calls is not given here.

Assays:
[1] = test system: Blumeria graminis f. sp. tritici; test: Inhibition of Blumeria graminis f. sp. Tritici cytochrome bc1 complex inoculated in wheat plant assessed as lowest drug concentration required to control 100% disease applied to leaf 1 hr prior inoculation measured after 6 to 9 days
Summary of the method: (§1)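 Spray solutions were made up in reverse osmosis water immediately before use, with Tween 20 at 0.05% by volume final to improve deposit retention. Concentrations tested were 100, 50, 25, 10, 5 and 1 ppm. The breakpoint is the lowest of these six concentrations giving 100% disease control, converted to molar units. Azoxystrobin served as the standard.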

[2] = test system: Puccinia triticina; test: Inhibition of Puccinia triticina cytochrome bc1 complex inoculated in wheat plant assessed as lowest drug concentration required to control 100% disease applied to leaf 1 hr prior inoculation measured after 6 to 9 days; summary of the method: as §1
[3] = test system: Phytophthora infestans; test: Inhibition of Phytophthora infestans cytochrome bc1 complex inoculated in tomato plant assessed as lowest drug concentration required to control 100% disease applied to leaf 1 hr prior inoculation measured after 6 to 9 days; summary of the method: as §1
[4] = test system: Plasmopara viticola; test: Inhibition of Plasmopara viticola cytochrome bc1 complex inoculated in vine plant assessed as lowest drug concentration required to control 100% disease applied to leaf 1 hr prior inoculation measured after 6 to 9 days; summary of the method: as §1
[5] = test system: Mycosphaerella graminicola; test: Inhibition of Mycosphaerella graminicola cytochrome bc1 complex inoculated in wheat plant assessed as lowest drug concentration required to control 100% disease applied to leaf 1 hr prior inoculation measured after 6 to 9 days; summary of the method: as §1
[6] = (§2) Inhibition of cytochrome bc1 complex in bovine heart mitochondria by NADH oxidase assay; set-up: species or system Bos taurus
Summary of the method: (§3)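 Microtitre-plate assay with beef heart mitochondria at a final 68.8 μg/ml in pH 8.0 phosphate buffer. Compounds were diluted in DMSO (2% final) from a top final concentration of 20 ppm. Plates were preincubated 15 min at room temperature, then NADH was added in pH 8.0 phosphate buffer to a final 200 ppm.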

[7] = organism: Bos taurus; test: as §2; summary of the method: as §3

Structure (SMILES) | Activity [4] [µM] | pIC50 [6] | other results
COC(=O)CNC(=O)CCC/C=C\NC(=O)/C=C(C)/C=C/[C@H](C)[C@H](OC)[C@H](C)[C@H](/C=C/c1ccccc1)OC [CROCACIN D] | 25 | 7.44 | Activity [1]: > 180 µM; Activity [2]: 9 µM; Activity [3]: 45 µM; Activity [5]: 45 µM
COC(=O)CNC(=O)CCC/C=C\NC(=O)c1ccc(Cc2ccc(I)cc2)cc1 | – | 7.74 | –
CCc1ccc(Oc2ccc(C(=O)N[C@H]3C[C@H]3CCC(=O)NCC(=O)OC)cc2)cc1 | – | 6.05 | –
CCc1ccc(Cc2ccc(Cn3c(=O)oc4ccc(NCC(=O)OC)cc43)cc2)cc1 | – | – | Activity [7]: inactive
C/C=C(C)/C=C/C=C/[C@H](OC)[C@@H](C)[C@@H](OC)[C@@H](C)CCc1oc2c(O)c(OC)cc(OC)c2c(=O)c1C [STIGMATELLIN] | 180 | 7.09 | Activity [1]: > 180 µM; Activity [2]: > 180 µM; Activity [3]: > 180 µM; Activity [5]: > 180 µM
CCOc1ccc(Cc2ccc(C(=O)N/C=C\CCCC(=O)NCC(=O)OC)cc2)cc1 | 25 | 8.05 | –
CCc1ccc(Oc2ccc(C(=O)NCCCCC(=O)NCC(=O)OC)cc2)cc1 | – | 6.40 | –
CCCCCCCCCCCCC(=O)N/C=C\CCCC(=O)NCC(=O)OC | > 100 | 7.62 | –
COC(=O)COc1ccc2oc(=O)n(Cc3ccc(Cc4ccc(I)cc4)cc3)c2c1 | – | 7.12 | –
COC(=O)CNC(=O)CCC/C=C\NC(=O)c1ccc(Cc2ccc(Br)cc2)cc1 | 10 | 7.77 | –
CCc1ccc(Cc2ccc(Cn3c(=O)oc4ccc(OCC(=O)OC)cc43)cc2)cc1 | – | 7.35 | –
CO/C=C(/C(=O)OC)c1ccccc1Oc1cc(Oc2ccccc2C#N)ncn1 [AZOXYSTROBIN] | < 1.8 | 6.92 | Activity [1]: < 1.8 µM; Activity [2]: < 1.8 µM; Activity [3]: < 1.8 µM; Activity [5]: < 1.8 µM
COC(=O)CNC(=O)CCCc1ccccc1NC(=O)CCCCCCCCCc1ccccc1 | – | – | Activity [7]: inactive
CCc1ccc(Oc2ccc(Cn3c(=O)oc4ccc(OCC(=O)OC)cc43)cc2)cc1 | – | 6.85 | –
COC(=O)CNC(=O)/C=C\C/C=C\NC(=O)/C=C(C)/C=C/[C@H](C)[C@H](OC)[C@H](C)[C@H](/C=C/c1ccccc1)OC [CROCACIN A] | 45 | 7.25 | Activity [1]: > 180 µM; Activity [2]: 45 µM; Activity [3]: > 180 µM; Activity [5]: > 180 µM
CCc1ccc(Cc2ccc(C(=O)N/C=C\CCCC(=O)NCC(=O)OC)cc2)cc1 | – | 7.80 | –
CCCCCCOc1ccc(C(=O)N/C=C\CCCC(=O)NCC(=O)OC)cc1 | > 100 | 7.68 | –
CCc1ccc(Oc2ccc(C(=O)NCCOCC(=O)NCC(=O)OC)cc2)cc1 | – | 6.64 | –
